Several values for one entry are separate records, joined by “and”; a condition that tells them apart may be missing. Equal entries are not always repeated. Activity calls are given as the source filed them.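 The calls were made as follows: active = VEGF mRNA rise whose fitted curve reaches 40% activation within the highest concentration tested on that sample; inactive = the rest, including effects opposite to expected.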

System in one assay: not listed separately
The assay can be described thus: VEGF mRNA induction by HIF pathway activators, dose response, orthogonal assay for HIF pathway activator project, cell-based, U2OS, RT-PCR, dry powder, set 3 (AID 493230). As to conditions: U2OS VEGF mRNA induction, RT-PCR; at 38 µM (top of the series). The essentials: (§1)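 Assay system – human osteosarcoma U2OS cells, endogenous VEGF-A mRNA · Input – 2,000 cells/well · Schedule – 24 h plating, then 24 h compound exposure at 37 °C · Technique – TaqMan RT-PCR, VEGF-A vs beta-actin · Control set – DMSO as negative control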
With `O=C(c1cc(-c2ccccc2)on1)N1CCc2cccnc21`, the activation was -0.596% (inactive).
On to `O=C(Nc1nnc(-c2ccccc2)s1)c1cc(-c2ccccc2)on1`, for which the activation was 2.88% (inactive).
Still for that read-out and setting: in the case of `Cc1ccc(NC(=O)c2cc(-c3ccccc3)on2)cn1` it was 4.97% (inactive).
Still for that read-out and setting: the value for `CN(C)CCNC(=O)c1cc(-c2ccccc2)on1` was -3.96% (inactive); that for `O=C(c1cc(-c2ccccc2)on1)N1CCC(CO)CC1` was 2.91% (inactive).
For the compound `CN1CCN(C(=O)c2cc(-c3ccccc3)on2)CC1`, the activation is -2.38% (inactive).
On the same count and under the same terms, the value for `O=C(NCC1CCCCC1)c1cc(-c2ccccc2)on1` was 5.37% (inactive); that for `O=C(Nc1cnc2ccccc2c1)c1cc(-c2ccccc2)on1` was 4.77% (inactive); that for `O=C(c1cc(-c2ccccc2)on1)N1CCC(N2CCOCC2)CC1` was 12.2% (inactive).
With `Cn1c(NC(=O)c2cc(-c3ccccc3)on2)nc2ccccc21`, the activation is -8.77% (inactive).
As for `O=C(NC1Cc2ccccc2C1)c1cc(-c2ccccc2)on1`, the activation is -6% (inactive).
With `O=C(NCc1ccccc1)c1cc(-c2ccccc2)on1`, the activation was -3.24% (inactive).
Still for that read-out and setting: in the case of `O=C(NCCN1CCCCC1)c1cc(-c2ccccc2)on1` it was 2.31% (inactive).
As for `O=C(c1cc(-c2ccccc2)on1)N1CCC(N2CCCC2)CC1`, the activation was 5.5% (inactive).
Same read-out and setting: in the case of `Cc1ccc(CNC(=O)c2cc(-c3ccccc3)on2)cc1` it was -2.87% (inactive); in that of `O=C(Nc1ccc2ccccc2n1)c1cc(-c2ccccc2)on1`, 6.04% (inactive); in that of `Cc1cccc(CNC(=O)c2cc(-c3ccccc3)on2)c1`, 9.8% (inactive).
Still for that read-out and setting: in the case of `O=C(Nc1ncc(-c2ccccc2)o1)c1cc(-c2ccccc2)on1` it was 6.52% (inactive); in that of `O=C(Nc1nc(-c2ccccc2)cs1)c1cc(-c2ccccc2)on1`, 12.2% (inactive).

For a further assay, the system named is U2OS VEGF mRNA induction, RT-PCR. The assay is described as above.
Conditions: not given
Summed up: as §1
For the compound `C[C@@H](Nc1nc(-c2ccccn2)nnc1-c1ccccc1)c1ccccc1`, the AC40 is 1.45 µM.
Consider `CN(C)c1nc(-c2ccccn2)nnc1-c1ccccc1`, for which the AC40 is 6.76 µM.
On to `Oc1ccc(CN2CCc3ccccc3C2)c2cccnc12`, for which the AC40 is 3.02 µM and 6.18 µM.
Still for that read-out and setting: the value for `N#CC1(c2ccccc2)CCN(Cc2ccc(O)c3ncccc23)CC1` was 31.9 µM.
Same read-out and setting: in the case of `O=C(NCCN1CCOCC1)c1cc(-c2ccccc2)on1` it was 29.1 µM.
Take `C=CCNc1nc(-c2ccccn2)nnc1-c1ccccc1`: the AC40 was 4.08 µM.
Turning to `Cn1c(-c2ccccc2)cnc1NC(=O)c1cc(-c2ccccc2)on1`, the AC40 was 24.6 µM.
Still for that read-out and setting: the value for `c1ccc(-c2nnc(-c3ccccn3)nc2NCc2ccccn2)cc1` was 4.1 µM; that for `O=C(NCCCO)c1cc(-c2ccccc2)on1` was 15.7 µM.
As for `O=C(c1cc(-c2ccccc2)on1)N1CCN(c2ccncc2)CC1`, the AC40 is 35.8 µM.
Still for that read-out and setting: the value for `CCCCNC(=O)c1cc(-c2ccccc2)on1` was 25 µM.
On to `c1ccc(-c2csc(Nc3nc(-c4ccccn4)nnc3-c3ccccc3)n2)cc1`, for which the AC40 was 0.495 µM.
`Cc1cccc(Nc2nc(-c3ccccn3)nnc2-c2ccccc2)n1`: the AC40 was 2.98 µM.
Regarding `CC(C)(C)c1ccc(CNc2nc(-c3ccccn3)nnc2-c2ccccc2)cc1`, the AC40 is 0.401 µM.
`c1ccc(-c2nnc(-c3ccccn3)nc2Nc2nc3ccccc3s2)cc1`: the AC40 is 0.427 µM.
Take `Cc1ccc(CNc2nc(-c3ccccn3)nnc2-c2ccccc2)cc1`: the AC40 is 1.01 µM.
Consider `C[C@@H](Nc1nc(-c2ccccn2)nnc1-c1ccccc1)C1CCCCC1`, for which the AC40 is 0.545 µM.
Still for that read-out and setting: in the case of `Cc1cccc(CNc2nc(-c3ccccn3)nnc2-c2ccccc2)c1` it was 1.48 µM; in that of `c1ccc(-c2nnc(-c3ccccn3)nc2N2CCC(c3ccccc3)C2)cc1` (configuration not stated), 1.05 µM.
Still for that read-out and setting: in the case of `CC1CN(Cc2ccc(O)c3ncccc23)CC(C)O1` (configuration not stated) it was 12.5 µM; in that of `c1ccc(-c2cnc(Nc3nc(-c4ccccn4)nnc3-c3ccccc3)s2)cc1`, 0.433 µM.
With `Clc1cccc(CNc2nc(-c3ccccn3)nnc2-c2ccccc2)c1`, the AC40 is 0.953 µM.
Regarding `O=C(Nc1cn2ccccc2n1)c1cc(-c2ccccc2)on1`, the AC40 is 5.31 µM.
In the case of `c1ccc(-c2nnc(-c3ccccn3)nc2NCC2CCCCC2)cc1`, the AC40 was 1.4 µM.
Same read-out and setting: the value for `O=C(NCC1CC1)c1cc(-c2ccccc2)on1` was 24.9 µM; that for `OCC1CCN(c2nc(-c3ccccn3)nnc2-c2ccccc2)CC1` was 10.9 µM.
For `c1ccc(-c2nnc(Nc3nc(-c4ccccn4)nnc3-c3ccccc3)s2)cc1`, the AC40 is 1.08 µM.
For the compound `c1ccc(-c2nnc(-c3ccccn3)nc2NCCN2CCOCC2)cc1`, the AC40 is 7.65 µM.
Regarding `Oc1ccc(CN2CCC3CCCCC3C2)c2cccnc12` (configuration not stated), the AC40 is 1.58 µM.
`COc1cccc(CNc2nc(-c3ccccn3)nnc2-c2ccccc2)c1`: the AC40 was 1.21 µM.
With `CC(C)(C)OC(=O)N1CCN(Cc2ccc(O)c3ncccc23)CC1`, the AC40 was 9.12 µM.
For the compound `O=C(NC1CCc2ccccc2C1)c1cc(-c2ccccc2)on1` (configuration not stated), the AC40 was > 38 µM (inactive).
Turning to `c1ccc(-c2nnc(-c3ccccn3)nc2Nc2cnc3ccccc3n2)cc1`, the AC40 was 1.48 µM.
With `COc1ccc(CNc2nc(-c3ccccn3)nnc2-c2ccccc2)cc1`, the AC40 was 1.24 µM.
With `Cc1cccc(NC(=O)c2cc(-c3ccccc3)on2)n1`, the AC40 was > 38 µM (inactive).
Regarding `Cc1ccc(Nc2nc(-c3ccccn3)nnc2-c2ccccc2)cn1`, the AC40 is 4.94 µM.
The same measure, in the same setting: the value for `O=C(NCCCCO)c1cc(-c2ccccc2)on1` was 9.04 µM; that for `CN1CCN(c2nc(-c3ccccn3)nnc2-c2ccccc2)CC1` was 5.84 µM; that for `Oc1ccc(CNC2Cc3ccccc3C2)c2cccnc12` was 12.9 µM.
As to `c1ccc(-c2ccc(CNc3nc(-c4ccccn4)nnc3-c3ccccc3)cc2)cc1`, the AC40 was 0.276 µM.
`C[C@H](Nc1nc(-c2ccccn2)nnc1-c1ccccc1)C1CCCCC1`: the AC40 is 1.06 µM.
As for `c1ccc(-c2nnc(-c3ccccn3)nc2N2CCC(N3CCOCC3)CC2)cc1`, the AC40 was 6.33 µM.
With `c1ccc(-c2cccc(CNc3nc(-c4ccccn4)nnc3-c3ccccc3)c2)cc1`, the AC40 is 0.529 µM.
Still for that read-out and setting: in the case of `c1ccc(CNc2nc(-c3ccccn3)nnc2-c2ccccc2)cc1` it was 1.45 µM; in that of `OCC1CCN(Cc2ccc(O)c3ncccc23)CC1`, 2.6 µM; in that of `c1ccc(-c2nnc(-c3ccccn3)nc2NCc2cccnc2)cc1`, 3.44 µM.
The same measure, in the same setting: the value for `c1ccc(-c2nnc(-c3ccccn3)nc2NCCCN2CCOCC2)cc1` was 6.44 µM.
The same measure, in the same setting: in the case of `c1ccc(-c2nnc(-c3ccccn3)nc2NCCc2ccccn2)cc1` it was 6.47 µM; in that of `CC(Nc1nc(-c2ccccn2)nnc1-c1ccccc1)c1ccccc1` (configuration not stated), 1.55 µM.
For `CC(C)(C)CCNc1nc(-c2ccccn2)nnc1-c1ccccc1`, the AC40 is 0.782 µM and 0.753 µM.
In the case of `c1ccc(-c2nnc(-c3ccccn3)nc2NCC2CCOCC2)cc1`, the AC40 is 6.69 µM.
For `c1ccc(CCNc2nc(-c3ccccn3)nnc2-c2ccccc2)cc1`, the AC40 was 5.17 µM.
As for `O=C(Nc1ncc2ccccc2n1)c1cc(-c2ccccc2)on1`, the AC40 is 29.4 µM.
Take `c1ccc(-c2nnc(-c3ccccn3)nc2NCC2CC2)cc1`: the AC40 is 2.29 µM.
On to `Cc1ccccc1CNc1nc(-c2ccccn2)nnc1-c1ccccc1`, for which the AC40 was 0.853 µM.
Regarding `O=C(NCCCN1CCOCC1)c1cc(-c2ccccc2)on1`, the AC40 is 28 µM.
For the compound `OCCCNc1nc(-c2ccccn2)nnc1-c1ccccc1`, the AC40 is 8.68 µM.
As to `CC(C)(C)CCNC(=O)c1cc(-c2ccccc2)on1`, the AC40 is > 38 µM (inactive).
Consider `c1ccc(-c2nnc(-c3ccccn3)nc2N2CCN(c3ccncc3)CC2)cc1`, for which the AC40 is 2.91 µM.
In the case of `Cn1c(-c2ccccc2)cnc1Nc1nc(-c2ccccn2)nnc1-c1ccccc1`, the AC40 was 4.51 µM.
Turning to `Oc1ccc(CN2CCC(Cc3ccccc3)CC2)c2cccnc12`, the AC40 was 6.73 µM.
`O=C(NCCCn1ccnc1)c1cc(-c2ccccc2)on1`: the AC40 is 17.2 µM.
`Cc1ccc(CNc2nc(-c3ccccn3)nnc2-c2ccccc2)cc1C`: the AC40 is 0.83 µM.
In the case of `Oc1ccc(CNC2CCc3ccccc32)c2cccnc12` (configuration not stated), the AC40 is 27.1 µM.
Consider `Cc1ccccc1CNC(=O)c1cc(-c2ccccc2)on1`, for which the AC40 was > 38 µM (inactive).
With `c1ccc(-c2nnc(-c3ccccn3)nc2N2CCC(C3CCCCC3)C2)cc1` (configuration not stated), the AC40 is 0.535 µM.
Turning to `O=C(Nc1nc2ccccc2s1)c1cc(-c2ccccc2)on1`, the AC40 is > 38 µM (inactive).
As for `COc1ccccc1N1CCN(Cc2ccc(O)c3ncccc23)CC1`, the AC40 was 0.384 µM.

Source of the values: PubChem BioAssay AID493230 (Broad Institute, 2011).
